Series [1] concerns NIH3T3. The series can be described thus: Antifibrotic activity against mouse NIH/3T3 cells assessed as inhibition of cell proliferation after 72 hrs by MTT assay. The format is functional, cell-based. The gist of the method: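 NIH-3T3 seeded at 5000 cells/well in DMEM/F12 with 10% FBS, allowed to attach 24 h, then exposed 72 h to graded compound concentrations. MTT (5 mg/mL stock) added for 2–4 h, formazan dissolved in DMSO, OD read at 490 nm. IC50 from regression equation; three repeats, mean.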

In series [2] the test system is NIH3T3. As to the kind of experiment: Antifibrotic activity against mouse NIH/3T3 cells assessed as inhibition of TGFbeta1-induced increase in alpha-SMA mRNA level at 500 nM preincubated for 1 hr followed by TGFbeta-1 addition measured after 24 hrs by qRT-PCR method. In kind it is functional, cell-based. The gist of the method:
(§1)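 NIH-3T3 cells pretreated 1 h with 500 nM compound, then stimulated with rat TGF-β1 5 ng/ml for 24 h. RNA extracted and qPCR run 40 cycles (95 °C 5 s / 60 °C 60 s). Transcripts normalized to GAPDH, fold change by 2^-ΔΔCt. n = 3, means ± SD.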
On the technique in general: Quantitative PCR measures a nucleic acid by following its amplification.

Series [3] concerns NIH3T3. As to the kind of experiment: Antifibrotic activity against mouse NIH/3T3 cells assessed as inhibition of TGFbeta1-induced increase in FN mRNA level at 500 nM preincubated for 1 hr followed by TGFbeta-1 addition measured after 24 hrs by qRT-PCR method. The format is functional, cell-based. The gist of the method:
as §1

Series [4] deals with NIH3T3. As to the kind of experiment: Antifibrotic activity against mouse NIH/3T3 cells assessed as inhibition of TGFbeta1-induced increase in COL1A1 mRNA level at 500 nM preincubated for 1 hr followed by TGFbeta-1 addition measured after 24 hrs by qRT-PCR method. In kind it is functional, cell-based. The gist of the method: as §1
For series [5], the system named is NIH3T3. The series can be described thus: Antifibrotic activity against mouse NIH/3T3 cells assessed as inhibition of alpha-SMA mRNA level at 500 nM measured after 24 hrs by qRT-PCR method. The format is functional, cell-based. Summed up: (§2)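 NIH-3T3 (DMEM/F12, 10% FBS, 37 °C, 5% CO2) given 500 nM compound without TGF-β1 for 24 h. Total RNA extracted; qPCR of α-SMA, FN, COL1A1 run 40 cycles (95 °C 5 s, 60 °C 60 s). Normalized to GAPDH, relative expression by 2^-ΔΔCt. Mean of three experiments ± SD.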

Series [6] deals with NIH3T3. The series can be described thus: Antifibrotic activity against mouse NIH/3T3 cells assessed as inhibition of FN mRNA level at 500 nM measured after 24 hrs by qRT-PCR method. The format is functional, cell-based. Summed up: as §2
For series [7], the system named is NIH3T3. As to the kind of experiment: Antifibrotic activity against mouse NIH/3T3 cells assessed as inhibition of COL1A1 mRNA level at 500 nM measured after 24 hrs by qRT-PCR method. In kind it is functional, cell-based. The gist of the method:
as §2

Series [8] is described as follows: Inhibition of cell proliferation in HUVEC at 10 uM […] by MTT assay relative to control. The format is cell-based. To be noted: human, HUVEC cells. Summed up: (§3)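 MTT test on HUVEC (DMEM/F12, 10% FBS) plated at 5000 cells/well, attached 24 h, then treated at 1, 10, 40 and 80 μM for the period printed as 42 h. MTT (5 mg/mL stock) incubated 2–4 h, formazan dissolved in DMSO, absorbance at 490 nm. Proliferation relative to control; mean of three experiments.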

Series [9] in a line: Inhibition of cell proliferation in HUVEC at 80 uM after […] by MTT assay relative to control. The format is cell-based. To be noted: human, HUVEC cells. Summed up:
as §3

Series [10] has as its system NIH3T3. As to the kind of experiment: Antifibrotic activity against mouse NIH/3T3 cells assessed as inhibition of TGFbeta1-induced increase in alpha-SMA protein expression by measuring ratio of alpha-SMA to beta-actin protein level at 500 nM preincubated for 1 hr followed by TGFbeta-1 addition measured after 24 hrs by Western blot method (reference value: 0.87). The format is functional. Summed up:
(§4)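 Western blot of NIH-3T3 treated with 500 nM compound plus rat TGF-β1 5 ng/ml for 24 h; PBS as control. RIPA/1% PMSF lysates quantified by BCA, run on 10% SDS-PAGE and blotted to PVDF. Blocked in 5% milk; α-SMA, FN, COL1A1 primaries 1:1000 overnight at 4 °C; HRP secondary 1:5000 for 2 h; ECL. Band intensity relative to β-actin. Three repeats, means ± SD.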
Background: A western blot detects proteins with antibodies after separation by electrophoresis.

For series [11], the system named is NIH3T3. The series can be described thus: Antifibrotic activity against mouse NIH/3T3 cells assessed as inhibition of TGFbeta1-induced increase in FN protein expression by measuring ratio of FN to beta-actin protein level at 500 nM preincubated for 1 hr followed by TGFbeta-1 addition measured after 24 hrs by Western blot method (reference value: 0.95). In kind it is functional. The gist of the method: as §4

Series [12] concerns NIH3T3. The series can be described thus: Antifibrotic activity against mouse NIH/3T3 cells assessed as inhibition of TGFbeta1-induced increase in COL1A1 protein expression by measuring ratio of COL1A1 to beta-actin protein level at 500 nM preincubated for 1 hr followed by TGFbeta-1 addition measured after 24 hrs by Western blot method (reference value: 0.26). The format is functional. Summed up: as §4

The mark [13] stands for this setting: Mus musculus, NIH3T3, 72 h, read-out: IC50.

Each structure is given as a SMILES string. The source made the active and inactive calls. The rule behind the calls is not given here.

For the molecule `C=C1CC[C@@H]2[C@](C)(CO)[C@H](O)CC[C@@]2(C)[C@@H]1C/C=C1\C=COC1=O`, the IC50 – broadly, the concentration that inhibits the measured activity by half – in the series on NIH3T3 [1] (nih3t3) is recorded as “Not Active”.
For `C=C1CC[C@@H]2[C@](C)(CO)[C@H](O)CC[C@@]2(C)[C@@H]1CCC1=CCOC1=O` [DEOXYANDROGRAPHOLIDE], in the series with NIH3T3 [1] (setting [13]), the IC50 stood at 176 µM. Moreover, the inhibition result in the series on NIH3T3 [2], with NIH3T3 [3], with NIH3T3 [4], in the series on NIH3T3 [5], in the series on NIH3T3 [6] and in the series with NIH3T3 [7] was “Active” throughout.
For `C=C1CC[C@H]2[C@@](C)(CC[C@@H](OC(C)=O)[C@@]2(C)C(=O)OCc2ccccc2)[C@@H]1C/C=C1\C=COC1=O`, the IC50 with NIH3T3 [1] (setting [13]) is 78 µM.
Regarding `C=C1CC[C@H]2[C@@](C)(CC[C@@H](OC(C)=O)[C@@]2(C)C(=O)OC)[C@@H]1CCC1=CCOC1=O`, the IC50 in the series on NIH3T3 [1] (setting [13]) is 80.6 µM.
With `C=C1CC[C@@H]2[C@](C)(CO)[C@H](O)CC[C@@]2(C)[C@@H]1/C=C/C1=CCOC1=O`, the IC50 with NIH3T3 [1] (setting [13]) worked out at 64.3 µM. The inhibition result with NIH3T3 [2], with NIH3T3 [3], with NIH3T3 [4], in the series on NIH3T3 [5], in the series on NIH3T3 [6] and in the series on NIH3T3 [7] was “Active” each time.
Regarding `C=C1CC[C@H]2[C@@](C)(CC[C@@H](O)[C@@]2(C)C(=O)OC)[C@@H]1C/C=C1\C=COC1=O`, the half-maximal inhibitory concentration (IC50) in the series on NIH3T3 [1] (setting [13]) is 177 µM.
On to `C=C1CC[C@H]2[C@@](C)(CC[C@@H](O)[C@@]2(C)C(=O)OCc2ccccc2)[C@@H]1/C=C/C1=CCOC1=O`, for which the IC50 with NIH3T3 [1] (setting [13]) turned out to be 13.6 µM. Besides, at 10 µM the inhibition in [8] was 9.7%. Also, the inhibition (usually the change of the read-out against control, counted positive when it falls) at 80 µM in series [9] was determined as 68.7%. Moreover, the inhibition entry with NIH3T3 [2], in the series on NIH3T3 [3], in the series on NIH3T3 [4], in the series with NIH3T3 [5], with NIH3T3 [6] and with NIH3T3 [7] was “Active” throughout. Moreover, the Ratio with NIH3T3 [10] came to 0.39; in the series on NIH3T3 [11] it was 0.47; in the series with NIH3T3 [12] it was 0.42.
Take `C=C1CC[C@H]2[C@@](C)(CC[C@@H](OC(C)=O)[C@@]2(C)C(=O)OCc2ccccc2)[C@@H]1/C=C/C1=CCOC1=O`: the 50% inhibitory concentration (IC50) in the series on NIH3T3 [1] (setting [13]) worked out at 52.7 µM.
With `C=C1CC[C@@H]2[C@](C)(CO)[C@H](O)CC[C@@]2(C)[C@@H]1C/C=C1/C(=O)OC[C@H]1O` [ANDROGRAPHOLIDE], in the series on NIH3T3 [1] (setting [13]), the IC50 turned out to be 95.3 µM. The same molecule yielded an inhibition at 10 µM in [8] of 10.4%. Moreover, in [9], the inhibition at 80 µM was found to be 26.4%. Moreover, the inhibition entry in the series on NIH3T3 [2], in the series with NIH3T3 [3], in the series with NIH3T3 [4], in the series on NIH3T3 [5], in the series with NIH3T3 [6] and with NIH3T3 [7] was “Active” each time.
As for `C=C1CC[C@H]2[C@@](C)(CC[C@@H](O)[C@@]2(C)C(=O)OC)[C@@H]1CCC1=CCOC1=O`, in the series on NIH3T3 [1] (setting [13]), the IC50 is 60.6 µM.
On the same count and under the same terms, next, `C=C1CC[C@H]2[C@@](C)(CC[C@@H](OC(C)=O)[C@@]2(C)C(=O)OC)[C@@H]1/C=C/C1=CCOC1=O`: 32.2 µM.
The same measure, in the same setting: the same measure for `C=C1CC[C@H]2[C@@](C)(CC[C@@H](OC(C)=O)[C@@]2(C)C(=O)OC)[C@@H]1C/C=C1\C=COC1=O`: 69.7 µM; for `C=C1CC[C@H]2[C@@](C)(CC[C@@H](OC(C)=O)[C@@]2(C)C(=O)OCc2ccccn2)[C@@H]1CCC1=CCOC1=O`: 55.5 µM; for `C=C1CC[C@H]2[C@@](C)(CC[C@@H](O)[C@@]2(C)C(=O)OCc2ccccn2)[C@@H]1/C=C/C1=CCOC1=O`: 80.2 µM.
In the case of `C=C1CC[C@H]2[C@@](C)(CC[C@@H](O)[C@@]2(C)C(=O)OCc2ccccc2)[C@@H]1CCC1=CCOC1=O`, in the series on NIH3T3 [1] (setting [13]), the IC50 was 37.9 µM.
Take `C=C1CC[C@H]2[C@@](C)(CC[C@@H](O)[C@@]2(C)C(=O)OCc2ccccn2)[C@@H]1CCC1=CCOC1=O`: the IC50 with NIH3T3 [1] (setting [13]) came to 79.8 µM.
In the case of `C=C1CC[C@H]2[C@@](C)(CC[C@@H](O)[C@@]2(C)C(=O)OCc2ccccc2)[C@@H]1C/C=C1\C=COC1=O`, in the series on NIH3T3 [1] (setting [13]), the IC50 was determined as 177 µM.
Take `C=C1CC[C@H]2[C@@](C)(CC[C@@H](O)[C@@]2(C)C(=O)OC)[C@@H]1/C=C/C1=CCOC1=O`: the IC50 in the series on NIH3T3 [1] (setting [13]) came to 111 µM.
For `C=C1CC[C@H]2[C@@](C)(CC[C@@H](OC(C)=O)[C@@]2(C)C(=O)OCc2ccccc2)[C@@H]1CCC1=CCOC1=O`, the IC50 with NIH3T3 [1] (setting [13]) stood at 12.9 µM. Moreover, at 10 µM the inhibition in series [8] was 6.6%. In series [9], this molecule had an inhibition at 80 µM of 55.7%. The inhibition result in the series on NIH3T3 [2], in the series with NIH3T3 [3], in the series on NIH3T3 [4], in the series with NIH3T3 [5], with NIH3T3 [6] and in the series on NIH3T3 [7] was “Active” throughout. Besides, the Ratio turned out to be 0.4 in the series with NIH3T3 [10], 0.46 in the series on NIH3T3 [11] and 0.38 with NIH3T3 [12].
For the molecule `C=C1CC[C@H]2[C@@](C)(CC[C@@H](OC(C)=O)[C@@]2(C)C(=O)OCc2ccccn2)[C@@H]1/C=C/C1=CCOC1=O`, the IC50 with NIH3T3 [1] (setting [13]) is 34.9 µM.

(Values after ChEMBL document CHEMBL4270620, “Synthesis and anti-fibrosis activity study of 14-deoxyandrographolide-19-oic acid and 14-deoxydidehydroandrographolide-19-oic acid derivatives” (Eur J Med Chem, 2018).)
